In assay [1] the target is T1, Serine/threonine-protein kinase Nek9 (Homo sapiens) (UniProt Q8TD19).
T1 sequence (whole entry): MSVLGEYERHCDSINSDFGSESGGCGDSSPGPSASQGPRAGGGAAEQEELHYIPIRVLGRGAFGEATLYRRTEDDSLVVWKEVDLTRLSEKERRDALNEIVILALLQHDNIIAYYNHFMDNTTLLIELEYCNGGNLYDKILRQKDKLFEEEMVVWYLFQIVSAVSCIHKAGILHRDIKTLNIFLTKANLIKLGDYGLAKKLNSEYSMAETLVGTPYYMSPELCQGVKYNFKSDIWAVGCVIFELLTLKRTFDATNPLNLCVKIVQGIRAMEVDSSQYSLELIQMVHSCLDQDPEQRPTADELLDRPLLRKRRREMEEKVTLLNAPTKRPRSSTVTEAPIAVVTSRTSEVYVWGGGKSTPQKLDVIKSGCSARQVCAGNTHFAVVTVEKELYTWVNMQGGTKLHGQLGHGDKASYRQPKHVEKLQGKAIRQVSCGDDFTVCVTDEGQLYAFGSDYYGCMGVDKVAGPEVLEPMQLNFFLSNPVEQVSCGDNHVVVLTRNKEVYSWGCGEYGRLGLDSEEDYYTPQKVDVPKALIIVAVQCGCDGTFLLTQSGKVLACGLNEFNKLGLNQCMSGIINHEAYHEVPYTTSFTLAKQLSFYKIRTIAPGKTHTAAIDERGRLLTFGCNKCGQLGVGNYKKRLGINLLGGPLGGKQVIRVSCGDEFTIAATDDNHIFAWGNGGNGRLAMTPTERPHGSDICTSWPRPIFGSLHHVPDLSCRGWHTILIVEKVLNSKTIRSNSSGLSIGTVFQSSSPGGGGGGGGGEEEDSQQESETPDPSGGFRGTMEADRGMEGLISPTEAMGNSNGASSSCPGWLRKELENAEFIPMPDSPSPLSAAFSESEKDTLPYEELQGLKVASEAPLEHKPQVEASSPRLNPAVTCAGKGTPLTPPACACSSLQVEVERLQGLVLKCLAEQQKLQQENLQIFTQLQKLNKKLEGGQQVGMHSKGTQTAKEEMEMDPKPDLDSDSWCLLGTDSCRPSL
The experiment in a line: Inhibition of NEK9 Lys2 labeling site in human Huh-7 cells at 1 uM by KiNativ Profiling analysis relative to control. It counts as cell-based.

In assay [2] the target is Serine/threonine-protein kinase WNK3 (Homo sapiens) (UniProt Q9BYP7). Description: Inhibition of Wnk3 Lys2 labeling site in human Huh-7 cells at 1 uM by KiNativ Profiling analysis relative to control. It is filed as cell-based.
Assay [3] deals with DNA-PK/Ku70/Ku85 (Homo sapiens) (UniProt P78527+P12956+P13010). Description: Inhibition of DNAPK ATP labeling site harbouring KGGSWIQEINVAEK in human A-375 cells at 5 uM by KiNativ Profiling analysis relative to control. It counts as cell-based. In short, it runs like this: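 Live A375 melanoma cells were treated with compound at 0.5 or 5 μM, then lysed. Lysates were labeled with a lysine-reactive ATP or ADP-biotin probe. The read-out was protection of each kinase probe-labeling site from labeling, relative to control.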

Assay [4] concerns the target T2, Serine/threonine-protein kinase TAO3 (Homo sapiens) (UniProt Q9H2K8).
T2 sequence (whole entry): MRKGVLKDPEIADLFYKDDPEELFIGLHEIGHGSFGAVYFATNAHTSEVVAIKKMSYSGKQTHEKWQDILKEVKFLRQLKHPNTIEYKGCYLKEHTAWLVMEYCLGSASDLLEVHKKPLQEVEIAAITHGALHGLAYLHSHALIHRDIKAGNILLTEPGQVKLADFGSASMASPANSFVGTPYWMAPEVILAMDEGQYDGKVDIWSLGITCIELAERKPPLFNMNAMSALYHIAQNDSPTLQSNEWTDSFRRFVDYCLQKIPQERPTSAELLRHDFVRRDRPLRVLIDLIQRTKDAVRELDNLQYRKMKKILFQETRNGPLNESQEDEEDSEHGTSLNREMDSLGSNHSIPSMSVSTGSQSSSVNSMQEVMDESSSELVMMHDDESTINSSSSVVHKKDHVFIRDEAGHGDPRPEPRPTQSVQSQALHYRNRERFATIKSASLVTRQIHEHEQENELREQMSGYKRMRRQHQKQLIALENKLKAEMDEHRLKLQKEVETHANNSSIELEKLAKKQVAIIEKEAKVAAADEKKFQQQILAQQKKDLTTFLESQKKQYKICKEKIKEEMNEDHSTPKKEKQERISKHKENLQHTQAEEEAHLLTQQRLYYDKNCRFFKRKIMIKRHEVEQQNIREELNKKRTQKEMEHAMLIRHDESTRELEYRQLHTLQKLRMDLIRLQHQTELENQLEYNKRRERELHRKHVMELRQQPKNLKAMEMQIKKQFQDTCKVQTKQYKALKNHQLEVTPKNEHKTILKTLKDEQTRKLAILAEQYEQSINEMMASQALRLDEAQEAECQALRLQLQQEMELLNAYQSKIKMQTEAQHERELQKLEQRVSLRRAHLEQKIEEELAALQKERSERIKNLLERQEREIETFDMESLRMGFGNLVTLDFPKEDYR
Description: Inhibition of TAOK3 (unknown origin) at 1 uM by Ambit Kinomescan binding assay relative to control; values are per cent of control.

The target of assay [5] is T3, Mitogen-activated protein kinase kinase kinase 2 (Homo sapiens) (UniProt Q9Y2U5).
T3 sequence (whole entry): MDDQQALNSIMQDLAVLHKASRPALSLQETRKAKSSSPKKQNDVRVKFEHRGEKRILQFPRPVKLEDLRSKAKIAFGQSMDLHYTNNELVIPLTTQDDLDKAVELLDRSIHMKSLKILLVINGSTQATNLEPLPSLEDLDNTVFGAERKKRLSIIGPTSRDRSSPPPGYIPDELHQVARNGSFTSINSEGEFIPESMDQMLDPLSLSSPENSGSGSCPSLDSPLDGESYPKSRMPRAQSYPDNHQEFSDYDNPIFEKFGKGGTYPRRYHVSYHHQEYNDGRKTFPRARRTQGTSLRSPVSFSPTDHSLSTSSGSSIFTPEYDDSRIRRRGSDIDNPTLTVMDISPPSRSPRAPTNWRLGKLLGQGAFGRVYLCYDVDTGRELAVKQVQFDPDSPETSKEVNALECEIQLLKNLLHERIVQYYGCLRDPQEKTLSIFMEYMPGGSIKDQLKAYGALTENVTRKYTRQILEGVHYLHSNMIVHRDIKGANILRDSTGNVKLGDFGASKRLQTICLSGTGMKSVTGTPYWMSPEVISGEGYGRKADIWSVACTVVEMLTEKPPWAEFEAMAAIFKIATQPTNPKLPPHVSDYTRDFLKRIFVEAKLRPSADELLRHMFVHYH
The experiment in a line: Inhibition of MAP3K2 Lys2 labeling site in human A-375 cells at 0.5 uM by KiNativ Profiling analysis relative to control. It counts as cell-based.

Assay [6] in a line: Inhibition of […] ATP labeling site in human Huh-7 cells at 10 uM by KiNativ Profiling analysis relative to control. The following applies: condition cancer.

Serine/threonine-protein kinase WNK3 (Homo sapiens), sequence (Q9BYP7 whole entry): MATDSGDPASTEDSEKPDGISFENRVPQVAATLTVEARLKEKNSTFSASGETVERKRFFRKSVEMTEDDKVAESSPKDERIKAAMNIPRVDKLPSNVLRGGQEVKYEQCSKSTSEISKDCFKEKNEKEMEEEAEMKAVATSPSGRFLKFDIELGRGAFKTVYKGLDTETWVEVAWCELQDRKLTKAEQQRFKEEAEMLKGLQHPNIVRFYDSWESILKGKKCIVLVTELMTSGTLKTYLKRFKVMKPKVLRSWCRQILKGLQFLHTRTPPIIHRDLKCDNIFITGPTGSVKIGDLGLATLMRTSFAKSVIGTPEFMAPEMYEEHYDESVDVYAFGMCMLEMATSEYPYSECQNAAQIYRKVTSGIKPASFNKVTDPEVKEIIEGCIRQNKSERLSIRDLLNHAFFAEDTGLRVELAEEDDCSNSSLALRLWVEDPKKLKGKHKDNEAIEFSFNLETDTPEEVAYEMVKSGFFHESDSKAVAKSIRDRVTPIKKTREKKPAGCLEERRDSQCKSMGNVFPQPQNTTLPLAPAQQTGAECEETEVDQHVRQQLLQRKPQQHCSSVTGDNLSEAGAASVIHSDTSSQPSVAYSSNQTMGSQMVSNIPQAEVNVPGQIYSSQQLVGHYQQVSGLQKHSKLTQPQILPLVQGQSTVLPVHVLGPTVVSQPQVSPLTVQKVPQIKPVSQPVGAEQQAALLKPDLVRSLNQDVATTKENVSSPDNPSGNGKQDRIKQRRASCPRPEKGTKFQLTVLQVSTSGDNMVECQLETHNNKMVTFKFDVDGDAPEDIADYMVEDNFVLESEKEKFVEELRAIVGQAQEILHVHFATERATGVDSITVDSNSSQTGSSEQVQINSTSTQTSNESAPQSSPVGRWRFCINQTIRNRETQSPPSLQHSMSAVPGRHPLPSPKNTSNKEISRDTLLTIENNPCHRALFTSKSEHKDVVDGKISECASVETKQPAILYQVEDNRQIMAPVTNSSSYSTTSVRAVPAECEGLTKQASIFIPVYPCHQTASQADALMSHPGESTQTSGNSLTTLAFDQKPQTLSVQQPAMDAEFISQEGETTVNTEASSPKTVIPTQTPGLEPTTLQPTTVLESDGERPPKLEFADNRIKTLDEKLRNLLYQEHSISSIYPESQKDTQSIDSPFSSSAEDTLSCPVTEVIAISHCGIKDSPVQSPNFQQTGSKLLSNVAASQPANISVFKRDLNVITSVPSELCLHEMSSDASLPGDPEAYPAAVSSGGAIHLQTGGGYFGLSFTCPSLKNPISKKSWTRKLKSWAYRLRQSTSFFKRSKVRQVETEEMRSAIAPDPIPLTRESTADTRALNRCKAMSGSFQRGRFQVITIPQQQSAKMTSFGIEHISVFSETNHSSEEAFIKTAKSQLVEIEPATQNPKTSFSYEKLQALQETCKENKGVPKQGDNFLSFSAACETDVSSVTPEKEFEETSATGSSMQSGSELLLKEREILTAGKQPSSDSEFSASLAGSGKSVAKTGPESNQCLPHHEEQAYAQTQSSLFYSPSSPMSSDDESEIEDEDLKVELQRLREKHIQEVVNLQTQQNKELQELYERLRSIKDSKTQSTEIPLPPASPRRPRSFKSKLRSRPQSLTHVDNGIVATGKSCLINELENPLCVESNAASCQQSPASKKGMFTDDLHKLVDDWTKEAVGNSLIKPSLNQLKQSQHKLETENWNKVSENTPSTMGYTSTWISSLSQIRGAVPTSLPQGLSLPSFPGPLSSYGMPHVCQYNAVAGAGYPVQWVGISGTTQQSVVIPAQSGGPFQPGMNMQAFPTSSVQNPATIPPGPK

Turning to `CNc1cc(Oc2cc(C(=O)Nc3cc(N4CCN(C)CC4)cc(C(F)(F)F)c3)ccc2C)ncn1`, the inhibition in assay [1] is -4.9%; in assay [2], 15.3%.
For `CCN1CCN(Cc2ccc(NC(=O)c3ccc(C)c(/C=C/c4cnc5[nH]ccc5c4OC)c3)cc2C(F)(F)F)CC1`, the inhibition in assay [3] is -8.9%. The same molecule returned a percent of control in assay [4] of 0.75%.
`CCN1CCN(Cc2ccc(NC(=O)c3ccc(C)c(Oc4ccnc5[nH]ccc45)c3)cc2C(F)(F)F)CC1`: the inhibition in assay [5] was 2.8%. Further, in assay [6], the inhibition at 10 µM was -5.1%.

Values taken from ChEMBL document CHEMBL5696442, “Discovery of type II inhibitors of TGFβ-activated kinase 1 (TAK1) and mitogen-activated protein kinase kinase kinase kinase 2 (MAP4K2)” (J Med Chem, 2015).
